Experimental data reported in ChEMBL document CHEMBL1629622, “Isolation of VanB-type Enterococcus faecalis strains from nosocomial infections: first report of the isolation and identification of the pheromone-responsive plasmids pMG2200, Encoding VanB-type vancomycin resistance and a Bac41-type bacteriocin, and pMG2201, encoding erythromycin resistance and …” (2009).
Values after ≈ are worked out from the molar mass of the structure shown. Active and inactive are the calls of the source. The rule behind the calls is not given here. Residues, ends and D or L forms follow the SMILES beside them.

Experiments:
[1] = test system: Enterococcus faecalis; assay: Induction of transfer of plasmid pAM714 in Enterococcus faecalis JH2SS at 100 ng/ml; assay type: functional, organism-based
How it was run: (§1)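 Donor E. faecalis JH2SS carrying pMG2200 and pAM714 was exposed for 2 h to a synthetic pheromone (cCF10 or cAD1, 100 ng/ml) to induce aggregation-mating. A short 10-min mating with recipient FA2-2 followed. Transfer frequency was scored as transconjugants per donor cell at the end of mating.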

[2] = test system: Enterococcus faecalis; assay: Induction of aggregation of Enterococcus faecalis JH2SS harboring pMG2201 at 100 ng/ml; assay type: functional, organism-based
How it was run: (§2)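 Donor E. faecalis JH2SS carrying the plasmid, exposed 2 h to synthetic pheromone (cAD1, cPD1, cCF10, cOB1 or cAM373 at 100 ng/ml) or to FA2-2 culture filtrate. Aggregation (clumping) of cells scored visually afterwards. A short 10-min mating with FA2-2 followed induction.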

[3] = test system: Enterococcus faecalis; assay: Induction of transfer of plasmid pMG2200 in Enterococcus faecalis JH2SS at 100 ng/ml; assay type: functional, organism-based; how it was run: as §1
[4] = test system: Enterococcus faecalis; assay: Induction of aggregation of Enterococcus faecalis JH2SS harboring pMG2200 at 100 ng/ml; assay type: functional, organism-based; how it was run: as §2
[5] = test system: Enterococcus faecalis; assay: Antimicrobial activity against Enterococcus faecalis NKH13 harboring pMG2200-like and pMG2201-like plasmids after 24 hrs by agar dilution method; assay type: functional
How it was run: (§3)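 Agar dilution MICs on clinical E. faecalis isolates. Overnight Mueller-Hinton broth culture diluted 100-fold; ~5 × 10^5 cells inoculated onto Mueller-Hinton medium holding a concentration series of each drug. Incubated at 37°C and read at 24 h. Testing and interpretation follow CLSI (NCCLS) standards, with E. faecium ATCC 9790 as control strain.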

[6] = test system: Enterococcus faecalis; assay: Antimicrobial activity against Enterococcus faecalis NKH17 harboring pMG2200-like plasmid after 24 hrs by agar dilution method; assay type: functional; how it was run: as §3
[7] = test system: Enterococcus faecalis; assay: Antimicrobial activity against Enterococcus faecalis NKH10 harboring pMG2200-like and pMG2201-like plasmids after 24 hrs by agar dilution method; assay type: functional; how it was run: as §3
[8] = test system: Enterococcus faecalis; assay: Antimicrobial activity against Enterococcus faecalis NKH8 harboring pMG2200-like and pMG2201-like plasmids after 24 hrs by agar dilution method; assay type: functional; how it was run: as §3
[9] = test system: Enterococcus faecalis; assay: Antimicrobial activity against Enterococcus faecalis NKH1 harboring pMG2200-like plasmid after 24 hrs by agar dilution method; assay type: functional; how it was run: as §3
[10] = test system: Enterococcus faecalis; assay: Antimicrobial activity against Enterococcus faecalis NKH4 harboring pMG2200-like and pMG2201-like plasmids after 24 hrs by agar dilution method; assay type: functional; how it was run: as §3
[11] = test system: Enterococcus faecalis; assay: Antimicrobial activity against Enterococcus faecalis NKH9 harboring pMG2200-like and pMG2201-like plasmids after 24 hrs by agar dilution method; assay type: functional; how it was run: as §3
[12] = test system: Enterococcus faecalis; assay: Antimicrobial activity against Enterococcus faecalis NKH12 harboring pMG2200-like and pMG2201-like plasmids after 24 hrs by agar dilution method; assay type: functional; how it was run: as §3
[13] = test system: Enterococcus faecalis; assay: Antimicrobial activity against Enterococcus faecalis NKH6 harboring pMG2200-like and pMG2201-like plasmids after 24 hrs by agar dilution method; assay type: functional; how it was run: as §3
[14] = test system: Enterococcus faecalis; assay: Antimicrobial activity against Enterococcus faecalis NKH16 harboring pMG2200-like plasmid after 24 hrs by agar dilution method; assay type: functional; how it was run: as §3
[15] = test system: Enterococcus faecalis; assay: Antimicrobial activity against Enterococcus faecalis NKH2 harboring pMG2200-like and pMG2201-like plasmids after 24 hrs by agar dilution method; assay type: functional; how it was run: as §3
[16] = test system: Enterococcus faecalis; assay: Antimicrobial activity against Enterococcus faecalis NKH11 harboring pMG2200-like plasmid after 24 hrs by agar dilution method; assay type: functional; how it was run: as §3
[17] = test system: Enterococcus faecalis; assay: Antimicrobial activity against Enterococcus faecalis NKH15 harboring pMG2200-like and pMG2201-like plasmids after 24 hrs by agar dilution method; assay type: functional; how it was run: as §3
[18] = test system: Enterococcus faecalis; assay: Antimicrobial activity against Enterococcus faecalis NKH14 harboring pMG2200-like and pMG2201-like plasmids after 24 hrs by agar dilution method; assay type: functional; how it was run: as §3
[19] = test system: Enterococcus faecalis; assay: Antimicrobial activity against Enterococcus faecalis NKH3 harboring pMG2200-like and pMG2201-like plasmids after 24 hrs by agar dilution method; assay type: functional; how it was run: as §3
[20] = test system: Enterococcus faecalis; assay: Antimicrobial activity against Enterococcus faecalis NKH7 harboring pMG2200-like plasmid after 24 hrs by agar dilution method; assay type: functional; how it was run: as §3
[21] = test system: Enterococcus faecalis; assay: Antimicrobial activity against Enterococcus faecalis NKH5 harboring pMG2200-like plasmid after 24 hrs by agar dilution method; assay type: functional; how it was run: as §3
[22] = test system: Enterococcus faecalis; assay: Antimicrobial activity against Enterococcus faecalis NKH18 harboring pMG2200-like and pMG2201-like plasmids after 24 hrs by agar dilution method; assay type: functional; how it was run: as §3

| Compound | MIC ([5]; NKH13, 24 h) [µg/mL] | MIC ([6]; NKH17, 24 h) [µg/mL] | MIC ([7]; NKH10, 24 h) [µg/mL] | MIC ([8]; NKH8, 24 h) [µg/mL] | MIC ([9]; NKH1, 24 h) [µg/mL] | MIC ([10]; NKH4, 24 h) [µg/mL] | MIC ([11]; NKH9, 24 h) [µg/mL] | MIC ([12]; NKH12, 24 h) [µg/mL] | MIC ([13]; NKH6, 24 h) [µg/mL] | MIC ([14]; NKH16, 24 h) [µg/mL] | MIC ([15]; NKH2, 24 h) [µg/mL] | MIC ([16]; NKH11, 24 h) [µg/mL] | MIC ([17]; NKH15, 24 h) [µg/mL] | MIC ([18]; NKH14, 24 h) [µg/mL] | MIC ([19]; NKH3, 24 h) [µg/mL] | MIC ([20]; NKH7, 24 h) [µg/mL] | MIC ([21]; NKH5, 24 h) [µg/mL] | MIC ([22]; NKH18, 24 h) [µg/mL] | other results |
| --- | --- | --- | --- | --- | --- | --- | --- | --- | --- | --- | --- | --- | --- | --- | --- | --- | --- | --- | --- |
| CC(C)C[C@H](NC(=O)[C@H](CO)NC(=O)[C@H](Cc1ccccc1)NC(=O)[C@@H](N)CC(C)C)C(=O)N[C@H](C(=O)N[C@@H](CC(C)C)C(=O)N[C@@H](C)C(=O)NCC(=O)O)C(C)C (H-LFSLVLAG-OH) |  |  |  |  |  |  |  |  |  |  |  |  |  |  |  |  |  |  | Activity [1]: Active; Activity [2]: Active; Activity [3]: inactive; Activity [4]: inactive |
| O=C(O)c1cn(C2CC2)c2cc(N3CCNCC3)c(F)cc2c1=O [CIPROFLOXACIN] | 64 (≈ 193 µM) | 64 (≈ 193 µM) | 64 (≈ 193 µM) | 64 (≈ 193 µM) | 64 (≈ 193 µM) | 64 (≈ 193 µM) | 64 (≈ 193 µM) | 64 (≈ 193 µM) | 64 (≈ 193 µM) | 64 (≈ 193 µM) | 64 (≈ 193 µM) | 64 (≈ 193 µM) | 64 (≈ 193 µM) | 64 (≈ 193 µM) | 64 (≈ 193 µM) | 64 (≈ 193 µM) | 64 (≈ 193 µM) | 64 (≈ 193 µM) |  |
| CSCC[C@H](NC(=O)[C@@H](NC(=O)[C@H](CC(C)C)NC(=O)[C@@H](N)Cc1ccccc1)C(C)C)C(=O)N[C@@H](Cc1ccccc1)C(=O)N[C@@H](CC(C)C)C(=O)N[C@@H](CO)C(=O)NCC(=O)O (H-FLVMFLSG-OH) |  |  |  |  |  |  |  |  |  |  |  |  |  |  |  |  |  |  | Activity [2]: inactive; Activity [4]: inactive |
| GENTAMICIN |  |  |  |  |  |  |  |  |  |  |  |  |  |  |  |  |  |  | MIC [5]: > 1020 µg/mL; MIC [6]: > 1020 µg/mL; MIC [7]: > 1020 µg/mL; MIC [8]: > 1020 µg/mL; MIC [9]: > 1020 µg/mL; MIC [10]: > 1020 µg/mL; MIC [11]: 1020 µg/mL; MIC [12]: > 1020 µg/mL; MIC [13]: > 1020 µg/mL; MIC [14]: > 1020 µg/mL; MIC [15]: > 1020 µg/mL; MIC [16]: > 1020 µg/mL; MIC [17]: > 1020 µg/mL; MIC [18]: > 1020 µg/mL; MIC [19]: > 1020 µg/mL; MIC [20]: > 1020 µg/mL; MIC [21]: > 1020 µg/mL; MIC [22]: > 1020 µg/mL |
| CN[C@H](CC(C)C)C(=O)N[C@H]1C(=O)N[C@@H](CC(N)=O)C(=O)N[C@H]2C(=O)N[C@H]3C(=O)N[C@H](C(=O)N[C@H](C(=O)O)c4cc(O)cc(O)c4-c4cc3ccc4O)[C@H](O)c3ccc(c(Cl)c3)Oc3cc2cc(c3O[C@@H]2O[C@H](CO)[C@@H](O)[C@H](O)[C@H]2O[C@H]2C[C@](C)(N)[C@H](O)[C@H](C)O2)Oc2ccc(cc2Cl)[C@H]1O [VANCOMYCIN] | 256 (≈ 177 µM) | 32 (≈ 22.1 µM) | 256 (≈ 177 µM) | 256 (≈ 177 µM) | 128 (≈ 88.3 µM) |  | 256 (≈ 177 µM) | 256 (≈ 177 µM) |  |  | 256 (≈ 177 µM) |  |  | 256 (≈ 177 µM) |  |  |  |  |  |
| CN[C@@H]1[C@H](O[C@H]2[C@H](O[C@H]3[C@H](O)[C@@H](O)[C@H](N=C(N)N)[C@@H](O)[C@@H]3N=C(N)N)O[C@@H](C)[C@]2(O)C=O)O[C@@H](CO)[C@H](O)[C@H]1O [STREPTOMYCIN] | 32 (≈ 55 µM) | 32 (≈ 55 µM) | 32 (≈ 55 µM) | 32 (≈ 55 µM) | 32 (≈ 55 µM) | 32 (≈ 55 µM) | 32 (≈ 55 µM) | 32 (≈ 55 µM) | 32 (≈ 55 µM) | 32 (≈ 55 µM) | 32 (≈ 55 µM) | 32 (≈ 55 µM) | 32 (≈ 55 µM) | 32 (≈ 55 µM) | 32 (≈ 55 µM) | 32 (≈ 55 µM) | 32 (≈ 55 µM) | 32 (≈ 55 µM) |  |
| NC[C@H]1O[C@H](O[C@H]2[C@H](O)[C@@H](O[C@H]3O[C@H](CO)[C@@H](O)[C@H](N)[C@H]3O)[C@H](N)C[C@@H]2N)[C@H](O)[C@@H](O)[C@@H]1O [KANAMYCIN] | > 1020 | > 1020 | > 1020 | > 1020 | > 1020 | > 1020 | > 1020 | > 1020 | > 1020 | > 1020 | > 1020 | > 1020 | > 1020 | > 1020 | > 1020 | > 1020 | > 1020 | > 1020 |  |
